According to ChEMBL document CHEMBL1151771, “Lanostane-type triterpenes from the mushroom Astraeus pteridis with antituberculosis activity” (J Nat Prod, 2008):
Values after ≈ are worked out from the molar mass of the structure shown.

Legend:
[1] = system: Mycobacterium tuberculosis; assay: Antimicrobial activity against Mycobacterium tuberculosis H37Rv by Alamar blue assay; format: functional
In short: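 M. tuberculosis H37Rv (ATCC27294) in microplate Alamar Blue assay, fluorescence read-out. MIC taken as lowest concentration giving 90% fluorescence reduction relative to controls. Rifampin run in each test as positive quality control.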

Vero = assay: Cytotoxicity against african green monkey Vero cells upto 100 uM; format: cell-based; settings: chlorocebus sabaeus
In short: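 Vero cells (ATCC CCL-81) tested with a nonradioactive cell proliferation (CellTiter 96) assay. IC50 taken as the reciprocal dilution giving 50% inhibition of Vero cells.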

SMILES | MIC [1] [µg/mL] | Activity (Vero)
C[C@H]([C@@H]1CC[C@H](C)[C@@H](O)O1)[C@H]1CC[C@@]2(C)C3=C(CC[C@]12C)[C@@]1(C)CC[C@H](O)C(C)(C)[C@@H]1CC3 [ASTRAPTERIDIOL] | > 64 | Non-toxic
C[C@H]([C@@H]1CC[C@H](C)C(=O)O1)[C@H]1CC[C@@]2(C)C3=C(CC[C@]12C)[C@@]1(C)CCC(=O)C(C)(C)[C@@H]1CC3 [ASTRAHYGRONE] | 64 (≈ 141 µM) | Non-toxic
C[C@H]([C@@H]1CC[C@H](C)[C@@H](O)O1)[C@H]1CC[C@@]2(C)C3=C(CC[C@]12C)[C@@]1(C)CC[C@@H](O)C(C)(C)[C@@H]1CC3 | 34 (≈ 74.1 µM) | Non-toxic
C[C@H]([C@@H]1CC[C@H](C)[C@@H](O)O1)[C@H]1CC[C@@]2(C)C3=C(CC[C@]12C)[C@@]1(C)CCC(=O)C(C)(C)[C@@H]1CC3 [ASTRAPTERIDONE] | > 64 | Non-toxic
C[C@H]([C@@H]1CC[C@H](C)C(=O)O1)[C@H]1CC[C@@]2(C)C3=C(CC[C@]12C)[C@@]1(C)CC[C@@H](O)C(C)(C)[C@@H]1CC3 | 58 (≈ 127 µM) | Non-toxic
